# CRFBP-R2 block: antagonists of CRF-BP/CRF-R2 complex, primary screen, cell-based, HEK293, calcium dye fluorescence, uHTS | CRF-induced calcium fluorescence | inhibition, % at 11.8 µM | 350,000 tested, 0.59% active | AID 588475, 2011;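 active = inhibition of the ligand-induced calcium signal above about 50% at the single tested concentration, limit read from the data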
# IMP-1 inh-1: IMP-1 metallo-beta-lactamase inhibitors, primary screen, biochemical, epi-absorbance readout, Pseudomonas aeruginosa enzyme; metallo-beta-lactamase IMP-1 (Pseudomonas aeruginosa); purified IMP-1, nitrocefin hydrolysis, epi-absorbance fluorescence; inhibition, % at 5.6 µM; 290,000 tested, 0.45% active; AID 1556, 2009;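 active = inhibition above the mean plus 3 SD of all compounds in the same screening run, cut at about 4.5% in these data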;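 note: 0% = IMP-1 with DMSO and 100% = DMSO wells lacking enzyme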
#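 Test system: recombinant IMP-1 enzyme, purified / Medium: HEPES buffer pH 7.1 with ZnSO4 and Brij 35 / Doses: single dose, 5.6 µM / Times: 25 °C, 15 min preincubation, 25 min reaction / Detection: Epi-absorbance via hydrolysed-nitrocefin quenching of white-plate fluorescence, 480/530 nm, EDTA stop / Evaluation: percent inhibition from optical density relative to buffer-blank wells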
# VIM-2 inhibitor: VIM-2 metallo-beta-lactamase inhibitors, primary screen, biochemical, epi-absorbance readout, Pseudomonas aeruginosa enzyme. purified VIM-2, nitrocefin hydrolysis, epi-absorbance fluorescence. inhibition, % at 5.6 µM. 290,000 tested, 0.89% active;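 active = inhibition above the mean of all tested compounds plus 3 SD, cutoff set per screening run, cut at about 7.5% in these data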;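 note: red hydrolysis product quenches plate fluorescence so inhibitors raise well fluorescence; 0% = enzyme with DMSO and 100% = DMSO without enzyme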
# TRPN1 ag: zebrafish TRPN1 channel agonists, primary screen, cell-based, HEK293, calcium fluorescence; transient receptor potential cation channel N1 (TRPN1/NompC), Danio rerio; HEK293 zebrafish TRPN1-YFP, Fluo-8 calcium fluorescence; 100% = response to 87 µM carbachol; activation, % at 3 µM; 220,000 tested, 0.18% active; AID 1424, 2008;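 active = activation above its plate's cutoff, the mean activation of test wells on that plate plus 3 SD, cut at about 19% in these data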;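 note: 0% = DMSO alone and 100% = 87 µM carbachol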
#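 System: zebrafish TRPN1-YFP in HEK293 cells / Dosing: 3 µM single point / Timing: dye loading 1 h at 37 °C, then 30 min room temperature / Signal: Fluo-8 calcium fluorescence, excitation 470-495 nm, emission 515-575 nm / Read-out basis: percent activation from peak over basal fluorescence ratio, control-normalized / Control set: high carbachol 87 µM, low DMSO alone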
# TRPML3 ag: human TRPML3 channel agonists, primary screen, cell-based, HEK293 TRPML3-YFP, Fluo-8 calcium fluorescence, 3 µM. Mucolipin-3 (Homo sapiens), Q8TDD5. 100% = the carbachol control signal. activation, % at 3 µM. 220,000 tested, 0.29% active. AID 1448, 2008;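 active = activation above its plate's cutoff, the mean activation of the plate's test wells plus 3 SD, cut at about 12% in these data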;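 note: 0% = DMSO only wells and 100% = carbachol wells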
# Target sequence (Q8TDD5 whole entry, looked up): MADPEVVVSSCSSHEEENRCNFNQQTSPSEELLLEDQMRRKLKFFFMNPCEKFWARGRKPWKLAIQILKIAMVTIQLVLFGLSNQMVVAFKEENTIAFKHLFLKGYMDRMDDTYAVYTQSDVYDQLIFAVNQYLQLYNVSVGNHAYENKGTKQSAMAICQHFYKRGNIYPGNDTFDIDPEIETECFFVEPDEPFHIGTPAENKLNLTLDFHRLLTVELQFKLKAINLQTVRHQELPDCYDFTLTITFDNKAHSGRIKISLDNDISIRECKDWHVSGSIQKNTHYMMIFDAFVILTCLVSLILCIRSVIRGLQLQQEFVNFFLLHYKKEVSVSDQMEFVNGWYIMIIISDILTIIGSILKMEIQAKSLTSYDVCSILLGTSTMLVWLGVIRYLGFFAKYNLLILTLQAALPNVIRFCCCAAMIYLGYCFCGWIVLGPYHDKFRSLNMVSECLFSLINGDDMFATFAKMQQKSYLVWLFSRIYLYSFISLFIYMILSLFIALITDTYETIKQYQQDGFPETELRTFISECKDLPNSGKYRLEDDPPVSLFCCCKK
#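 Test system: TRPML3-YFP stable HEK293 cells. Doses: single point at 3 µM. Incubation: dye loading 1 h 37 °C then 30 min ambient, 125 s read. Signal: Fluo-8 calcium dye fluorescence, ex 470-495, em 515-575 nm. Measure: percent activation from peak-to-basal fluorescence ratio, scaled between DMSO and carbachol.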
# CRFR2-BP ag: agonists of CRF-BP/CRF-R2 complex, primary screen, cell-based, HEK293, calcium dye fluorescence, uHTS. CRF-binding protein / CRF receptor 2 complex (human). calcium dye fluorescence (FLIPR); percent of saturating CRF peptide response. activation, % at 13.2 µM. 350,000 tested, 0.46% active. AID 588473, 2011;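 active = activation of at least 50%, plus an integration ratio under a set limit after plate pattern correction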;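 note: plate controls were neutral control wells without compound for no effect and CRF at EC100 for full effect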
# IMP-1 inh-2: IMP-1 metallo-beta-lactamase inhibitors, confirmation, selectivity assay for selective VIM-2 inhibitor project, biochemical, epi-absorbance readout, triplicate. purified IMP-1, nitrocefin hydrolysis, epi-absorbance fluorescence. shares compounds with VIM-2 inhibitor. inhibition, % at 5.6 µM. AID 1856, 2009. 1,300 tested, under 10 active; call rule not given here;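 note: 0% = enzyme with vehicle and 100% = vehicle without enzyme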
# VIM-2 FRET ctr: VIM-2 inhibitors in FRET format, confirmation, artefact control for selective VIM-2 inhibitor project, biochemical, epi-absorbance artifact exclusion; shares compounds with VIM-2 inhibitor; purified VIM-2, CCF2 FRET substrate hydrolysis; inhibition, % at 5.6 µM; 1,300 tested, 23% active; AID 1857, 2009;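 active = inhibition above the mean of all tested compounds plus 3 SD, cut at about 19% in these data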;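 note: 0% = VIM-2 plus DMSO and 100% = no enzyme wells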
# TEM-1 inh: TEM-1 serine beta-lactamase inhibitors, counter-screen for VIM-2 inhibitor project, biochemical, epi-absorbance, HTS; 1,300 tested, 3% active; inhibition, % at 5.6 µM; Purified TEM-1, nitrocefin hydrolysis, epi-absorbance fluorescence; shares compounds with VIM-2 inhibitor;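 active = inhibition above that campaign's mean inhibition plus 3 SD, cut at about 0.46% in these data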;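 note: 0% = TEM-1 with DMSO and 100% = TEM-1 with 100 µM potassium clavulanate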
# Target sequence (P62593 whole entry, looked up): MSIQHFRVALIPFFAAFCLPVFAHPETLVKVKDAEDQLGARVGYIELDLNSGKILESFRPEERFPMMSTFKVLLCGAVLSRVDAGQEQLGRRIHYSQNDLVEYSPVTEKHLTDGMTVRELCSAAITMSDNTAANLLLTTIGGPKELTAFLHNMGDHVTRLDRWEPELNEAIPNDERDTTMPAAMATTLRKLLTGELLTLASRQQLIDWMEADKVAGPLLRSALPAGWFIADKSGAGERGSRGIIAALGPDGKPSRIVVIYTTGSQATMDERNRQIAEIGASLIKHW
# VIM-2 confirm 2: VIM-2 metallo-beta-lactamase inhibitors, confirmation, biochemical, epi-absorbance, hits shared with IMP-1 screen. shares compounds with VIM-2 inhibitor. purified VIM-2, nitrocefin hydrolysis. inhibition, % at 5.6 µM. 1,300 tested, 96% active. AID 2187, 2009;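 active = inhibition of the VIM-2 beta-lactamase enzyme above about 11% from the earlier first-round screen, limit read from the data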;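 note: 0% = VIM-2 with DMSO and 100% = buffer wells without enzyme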
# * = called active by the depositor; . = not tested or not shown. The list is not random: actives were taken first. Their share in the collection is about 2.1%.
SMILES,CRFBP-R2 block,IMP-1 inh-1,VIM-2 inhibitor,TRPN1 ag,TRPML3 ag,CRFR2-BP ag,IMP-1 inh-2,VIM-2 FRET ctr,TEM-1 inh,VIM-2 confirm 2
CCCC(C(=O)NC(C)(C)CC)N(Cc1ccco1)C(=O)CNS(=O)(=O)c1ccccc1 (stereo not drawn),0.3,-5.1,-5.3,.,.,-1.1,.,.,.,.
CCOC(=O)Cc1nnc(NC(=O)CSc2nnc3c4ccccc4n(C)c3n2)s1,3.1,-3.0,16.9*,-1.1,-0.7,-1.5,-2.3,-0.7,-10.8,37.6*
CS(=O)(=O)c1ccc(S(=O)(=O)N2CCC(CO)(CCCc3ccccc3)CC2)cc1,-4.7,-2.6,-0.5,.,.,1.7,.,.,.,.
CCCCN(CC)CCCNC(=O)c1cc2c(-c3ccc(OC)c(OC)c3)nn(C)c2s1,19.2,-3.7,12.7*,.,.,-4.4,-2.6,0.7,-5.0,24.3*
COC(=O)c1ccccc1S(=O)c1snnc1C (stereo not drawn),-4.8,-2.8,-1.1,-0.5,0.4,-2.1,.,.,.,.
S=c1[nH]nc(-c2cccs2)n1C1CCCCC1,-9.2,-0.3,42.3*,-1.4,0.0,0.3,-2.3,62.9*,-7.0,47.2*
Cc1cc(=O)oc2c(C)c(OCC(=O)NC3CCN(Cc4ccccc4)CC3)ccc12,-3.3,-0.9,13.2*,.,.,0.1,-2.4,-1.8,-7.5,21.3*
CCCCn1c(-c2sccc2C)n[nH]c1=S,16.8,-1.7,38.9*,-1.2,-0.7,-1.1,-2.0,67.0*,-8.2,50.1*
Cc1sc2ncnc(Oc3ccc(-n4ccnc4)cc3)c2c1C,37.8,-2.1,73.7*,1.3,0.3,-2.0,-2.1,-7.1,-5.2,85.0*
COc1ccc(C(=O)N/C(=C\c2cn(S(=O)(=O)N(C)C)c3ccccc23)C(=O)NCCCn2ccnc2)cc1,-10.7,-1.5,0.2,.,.,-0.5,.,.,.,.
O=C(Nc1ccccc1Cl)N1CCN(c2ccc3nnc(-c4ccccc4)n3n2)CC1,-8.8,0.6,15.7*,-1.9,-1.3,-0.7,-0.1,7.6,-0.7,24.2*
O=C(CCl)c1ccc2[nH]c(=O)oc2c1,1.5,1.8,-0.4,-0.3,0.3,1.6,.,.,.,.
Cc1c(Cl)cccc1-c1ccc(/C=N/n2cnnc2)o1,-12.9,-0.3,32.3*,-0.9,-0.7,-0.8,-3.7,-4.9,-6.9,53.1*
N/C(COc1ncn(-c2ccccc2)n1)=N\S(=O)(=O)c1ccc(Cl)cc1Cl,3.2,0.3,-1.2,-1.1,-0.2,1.1,.,.,.,.
CC(=O)Nc1cccc2c1C(=O)N(c1ccccc1C)C2=O,-33.9,-1.1,-4.8,-0.6,-1.1,0.5,.,.,.,.
COC(=O)c1c(NC(=O)c2ccco2)sc2c1CCN(C(C)=O)C2,1.4,-1.3,20.7*,.,.,-1.6,-2.7,-4.5,-5.7,30.1*
COCc1cc(C)c(C#N)c(=S)[nH]1,-31.0,-2.7,0.2,0.7,0.0,2.7,.,.,.,.
O=C(Cc1ccccc1)NN1C(=O)c2ccccc2C1=O,10.3,-3.6,-3.0,0.5,0.6,-1.3,.,.,.,.
Cc1cccc(-n2ncc3c2CCCC3NC(=O)Cc2c(C)noc2C)c1C (stereo not drawn),-0.3,-2.2,-0.4,.,.,-1.2,.,.,.,.
S=c1[nH]nc(-c2ccco2)n1Cc1ccccc1,-2.0,0.5,26.4*,-1.1,0.1,0.4,-3.2,58.5*,-7.8,40.4*
CCCCn1c(-c2ccco2)n[nH]c1=S,-4.0,-3.9,42.5*,-1.6,0.1,0.0,-2.7,72.1*,-6.6,53.3*
COc1cc(OC)c(OC)cc1/C=N/NC(=O)CC1C(=O)NN=C1C (stereo not drawn),-6.8,-1.4,37.1*,-0.5,-0.5,-0.3,-3.1,65.9*,-4.6,54.9*
CCn1cnc2cc(NCc3ccc(C)cc3)ccc21,-105.9,-2.9,-4.9,-0.7,0.2,23.4,.,.,.,.
CC(=O)Nc1ccc(NC(=O)Cc2ccc(S(=O)(=O)N3CCCCC3)cc2)cc1,-6.9,.,.,.,.,1.0,.,.,.,.
CCOC(=O)Cc1nnc(NC(=O)CSc2ccc(C)cc2)s1,-24.2,-1.9,-0.1,-0.1,-0.2,0.3,.,.,.,.
SMILES,CRFBP-R2 block,IMP-1 inh-1,VIM-2 inhibitor,TRPN1 ag,TRPML3 ag,CRFR2-BP ag,IMP-1 inh-2,VIM-2 FRET ctr,TEM-1 inh,VIM-2 confirm 2
FC(F)(F)c1nnc(Nc2ccc(Cl)cc2)s1,-1.8,-1.8,-0.7,6.3,5.4,2.7,.,.,.,.
COc1ccc(C(=O)Nc2ccc(N3CCN(C)CC3)cc2)cc1OC,12.8,-5.4,24.0*,.,.,-2.9,-3.0,2.6,-6.0,38.6*
CC(O)CNc1ccc(-c2nn(C)c(=O)c3ccccc23)cc1[N+](=O)[O-] (stereo not drawn),8.9,-2.2,19.4*,-0.9,0.1,0.3,-3.0,-1.4,-5.5,39.1*
CN(C)CCCNc1ccc(-c2nn(C)c(=O)c3ccccc23)cc1[N+](=O)[O-],13.7,-1.4,61.3*,-0.6,0.3,0.9,-2.9,2.2,-7.8,71.3*
CC(OC(=O)Cc1c[nH]c2ccccc12)C(=O)Nc1ccccc1[N+](=O)[O-] (stereo not drawn),15.8,.,.,.,.,-2.6,.,.,.,.
Brc1ccccc1/C=N/Nc1ccc2ccccc2n1,-19.9,-1.9,-3.5,0.3,0.0,1.3,.,.,.,.
Cc1cc(Cl)ccc1OC(C)C(=O)OCC(=O)c1ccc[nH]1 (stereo not drawn),-7.9,.,.,.,.,0.2,.,.,.,.
